Data from ChEMBL document CHEMBL3271997, “Reactions of 2-acyloxyisobutyryl halides with nucleosides. 6. Synthesis and biological evaluation of some 3'-acyl derivatives of 2,2'-anhydro-1-(beta-D-arabinofuranosyl)cytosine hydrochloride” (J Med Chem, 1976).
pEC50: −log10 of the molar value. Activity calls are given as the source filed them. The rule behind the calls is not given here.

Each molecule was assayed on HeLa (assay: Cytotoxicity against human HeLa cells after 48 hrs by Coulter counting analysis). Conditions: read-out: ED50 (the source's name).
Assay type: functional
Procedure, shortened: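 HeLa cells (10⁵) were grown for 2 days at 37° in MEM with 10% bovine serum. The medium was then replaced with fresh medium containing serial compound dilutions. After 48 h, cells were dispersed with 0.02% trypsin and 0.04% versene and counted on a Coulter counter. The result is expressed as ED50 in μg/ml.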

Row | SMILES | EC50 [µg/mL]
1 | CCCCCCCC/C=C\CCCCCCCCCCCC(=O)O[C@H]1[C@@H]2Oc3nc(=N)ccn3[C@@H]2O[C@@H]1CO.Cl | 0.18
2 | CCCCCCCCCCCCCC(=O)O[C@H]1[C@@H]2Oc3nc(=N)ccn3[C@@H]2O[C@@H]1CO.Cl | 0.2
3 | CCCCCCCCCCCC(=O)O[C@H]1[C@@H]2Oc3nc(=N)ccn3[C@@H]2O[C@@H]1CO.Cl | 0.1
4 | CCCCCCCC/C=C/CCCCCCCC(=O)O[C@H]1[C@@H]2Oc3nc(=N)ccn3[C@@H]2O[C@@H]1CO.Cl | 0.09
5 | CCCCCC(=O)O[C@H]1[C@@H]2Oc3nc(=N)ccn3[C@@H]2O[C@@H]1CO.Cl | 0.1
6 | CCCCCCCCCCCCCCCCCCCCCC(=O)O[C@H]1[C@@H]2Oc3nc(=N)ccn3[C@@H]2O[C@@H]1CO.Cl | 0.38

Each molecule was assayed on L1210 (assay: Antitumor activity against mouse L1210 cells allografted in BDF1 mouse assessed as increase in life span at 500 mg/kg, sc administered 10 days prior to infection relative to control). Conditions: route subcutaneous.
Assay type: functional
Procedure, shortened: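 Single subcutaneous dose given 10 days before infection of mice with L1210 cells; activity expressed as percent increase in life span relative to untreated controls.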

Row | SMILES | ILS at 500 mg/kg [%]
7 | CCCCCCCCCCCCCC(=O)O[C@H]1[C@@H]2Oc3nc(=N)ccn3[C@@H]2O[C@@H]1CO.Cl | 64

These molecules were tested on L1210 (assay: Antitumor activity against mouse L1210 cells allografted in BDF1 mouse assessed as increase in life span at 200 mg/kg, ip administered as single dose 24 hrs post-implantation measured up to 30 days relative to control). Conditions: route intraperitoneal.
Assay type: functional
Procedure, shortened: (§1)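 BDF1 mice inoculated ip with 1-2 × 10⁵ L1210 cells; 24 h later a single ip dose given as solution or suspension in aqueous 0.9% NaCl, 0.4% polysorbate 80, 0.5% low-viscosity sodium carboxymethylcellulose, 0.9% benzyl alcohol. Mice held on normal diet for 30 days. Groups of eight to ten animals; percent increase in life span versus untreated infected controls, with 30-day survivors counted.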

Row | SMILES | ILS at 200 mg/kg [%]
8 | CCCCCCCC/C=C\CCCCCCCCCCCC(=O)O[C@H]1[C@@H]2Oc3nc(=N)ccn3[C@@H]2O[C@@H]1CO.Cl | > 269
9 | CCCCCCCCCCCCCC(=O)O[C@H]1[C@@H]2Oc3nc(=N)ccn3[C@@H]2O[C@@H]1CO.Cl | 100
10 | CCCCCCCCCCCC(=O)O[C@H]1[C@@H]2Oc3nc(=N)ccn3[C@@H]2O[C@@H]1CO.Cl | 40
11 | CCCCCCCC/C=C/CCCCCCCC(=O)O[C@H]1[C@@H]2Oc3nc(=N)ccn3[C@@H]2O[C@@H]1CO.Cl | > 162
12 | CCCCCC(=O)O[C@H]1[C@@H]2Oc3nc(=N)ccn3[C@@H]2O[C@@H]1CO.Cl | 40
13 | CCCCCCCCCCCCCCCCCCCCCC(=O)O[C@H]1[C@@H]2Oc3nc(=N)ccn3[C@@H]2O[C@@H]1CO.Cl | > 169

The molecules below were run on Herpesviridae sp. (assay: Antiviral activity against Herpes simplex virus HF infected in African green monkey BGM cells after 6 days by plaque reduction assay). Conditions: 144 h, read-out: ED50 (the source's name).
Assay type: functional
Procedure, shortened: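 Quantitative plaque reduction assay. Confluent BGM monolayers were infected with 100-200 pfu of HSV (HF strain) and overlaid with 1.25% agar in MEM with 2.0% bovine serum containing graded compound concentrations. A second overlay with neutral red (1:20000) was added on day 4, and plaques were counted on day 6. ED50, the μM concentration giving 50% plaque reduction, was taken from a probability plot of % inhibition against concentration.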

Row | SMILES | pEC50
14 | CCCCCCCC/C=C\CCCCCCCCCCCC(=O)O[C@H]1[C@@H]2Oc3nc(=N)ccn3[C@@H]2O[C@@H]1CO.Cl | < 4.52
15 | CCCCCCCCCCCCCC(=O)O[C@H]1[C@@H]2Oc3nc(=N)ccn3[C@@H]2O[C@@H]1CO.Cl | 5.87
16 | CCCCCCCCCCCC(=O)O[C@H]1[C@@H]2Oc3nc(=N)ccn3[C@@H]2O[C@@H]1CO.Cl | 6.19
17 | CCCCCCCC/C=C/CCCCCCCC(=O)O[C@H]1[C@@H]2Oc3nc(=N)ccn3[C@@H]2O[C@@H]1CO.Cl | 5.72
18 | CCCCCC(=O)O[C@H]1[C@@H]2Oc3nc(=N)ccn3[C@@H]2O[C@@H]1CO.Cl | 5.81
19 | CCCCCCCCCCCCCCCCCCCCCC(=O)O[C@H]1[C@@H]2Oc3nc(=N)ccn3[C@@H]2O[C@@H]1CO.Cl | < 4.52

What follows are molecules tested on L1210 (assay: Antitumor activity against mouse L1210 cells allografted in BDF1 mouse assessed as increase in life span at 1000 mg/kg, ip administered as single dose 24 hrs post-implantation measured up to 30 days relative to control). Conditions: route intraperitoneal.
Assay type: functional
Procedure, shortened: as §1

Row | SMILES | ILS at 1000 mg/kg [%]
20 | CCCCCCCCCCCCCC(=O)O[C@H]1[C@@H]2Oc3nc(=N)ccn3[C@@H]2O[C@@H]1CO.Cl | > 280
21 | CCCCCCCCCCCCCCCCCCCCCC(=O)O[C@H]1[C@@H]2Oc3nc(=N)ccn3[C@@H]2O[C@@H]1CO.Cl | > 240

These molecules were tested on L1210 (assay: Antitumor activity against mouse L1210 cells allografted in BDF1 mouse assessed as survival at 1000 mg/kg, ip administered as single dose 24 hrs post-implantation after 30 days). Conditions: not given.
Assay type: functional, organism-based
Design: dose 1000 mg/kg
Procedure, shortened: (§2)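 BDF1 mice were inoculated ip with 1-2 × 10⁵ L1210 cells. After 24 h, one ip dose was given as a solution or suspension in aqueous 0.9% NaCl, 0.4% polysorbate 80, 0.5% low-viscosity Na carboxymethylcellulose and 0.9% benzyl alcohol. Mice were followed for 30 days, with 8-10 per group. The read-out is % increase in life span versus infected controls, plus the count of 30-day survivors.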

Row | SMILES | Activity
22 | CCCCCCCCCCCCCC(=O)O[C@H]1[C@@H]2Oc3nc(=N)ccn3[C@@H]2O[C@@H]1CO.Cl | Active

The molecules below were run on Vaccinia virus (assay: Antiviral activity against Vaccinia virus IHD infected in African green monkey BGM cells after 6 days by plaque reduction assay). Conditions: Orthopoxvirus vaccinia, 144 h, read-out: ED50 (the source's name).
Assay type: functional

Row | SMILES | pEC50
23 | CCCCCCCC/C=C\CCCCCCCCCCCC(=O)O[C@H]1[C@@H]2Oc3nc(=N)ccn3[C@@H]2O[C@@H]1CO.Cl | 4.52
24 | CCCCCCCCCCCCCC(=O)O[C@H]1[C@@H]2Oc3nc(=N)ccn3[C@@H]2O[C@@H]1CO.Cl | 6.47
25 | CCCCCCCCCCCC(=O)O[C@H]1[C@@H]2Oc3nc(=N)ccn3[C@@H]2O[C@@H]1CO.Cl | 6.19
26 | CCCCCCCC/C=C/CCCCCCCC(=O)O[C@H]1[C@@H]2Oc3nc(=N)ccn3[C@@H]2O[C@@H]1CO.Cl | 6.05
27 | CCCCCC(=O)O[C@H]1[C@@H]2Oc3nc(=N)ccn3[C@@H]2O[C@@H]1CO.Cl | 6.64
28 | CCCCCCCCCCCCCCCCCCCCCC(=O)O[C@H]1[C@@H]2Oc3nc(=N)ccn3[C@@H]2O[C@@H]1CO.Cl | 4.73

Each molecule was assayed on L1210 (assay: Antitumor activity against mouse L1210 cells allografted in BDF1 mouse assessed as survival at 200 mg/kg, ip administered as single dose 24 hrs post-implantation after 30 days). Conditions: not given.
Assay type: functional, organism-based
Design: dose 200 mg/kg
Procedure, shortened: as §2

Row | SMILES | Activity
29 | CCCCCCCCCCCCCC(=O)O[C@H]1[C@@H]2Oc3nc(=N)ccn3[C@@H]2O[C@@H]1CO.Cl | inactive
30 | CCCCCCCCCCCC(=O)O[C@H]1[C@@H]2Oc3nc(=N)ccn3[C@@H]2O[C@@H]1CO.Cl | inactive
31 | CCCCCC(=O)O[C@H]1[C@@H]2Oc3nc(=N)ccn3[C@@H]2O[C@@H]1CO.Cl | inactive
